Residues, ends and D or L forms follow the SMILES beside them.
What was measured:
[1] = target: T1, Delta-type opioid receptor (Mus musculus, UniProt P32300); experiment: Agonist activity at delta opioid receptor in mouse assessed as inhibition of electrically evoked vas-deferens contraction by MVD test
Rattus norvegicus [2] = species: Rattus norvegicus; experiment: Selectivity ratio of Ki for Sprague-Dawley rat delta opioid receptor to Ki for Sprague-Dawley rat mu opioid receptor
Mu-type opioid receptor [3] = target: Mu-type opioid receptor (Rattus norvegicus, UniProt P33535); experiment: Displacement of [3H]DAMGO from mu opioid receptor in Sprague-Dawley rat brain synaptosomal membranes; assay type: cell membranes, Membrane
Mu-type opioid receptor (Rattus norvegicus, UniProt P33535), sequence (P33535 whole entry): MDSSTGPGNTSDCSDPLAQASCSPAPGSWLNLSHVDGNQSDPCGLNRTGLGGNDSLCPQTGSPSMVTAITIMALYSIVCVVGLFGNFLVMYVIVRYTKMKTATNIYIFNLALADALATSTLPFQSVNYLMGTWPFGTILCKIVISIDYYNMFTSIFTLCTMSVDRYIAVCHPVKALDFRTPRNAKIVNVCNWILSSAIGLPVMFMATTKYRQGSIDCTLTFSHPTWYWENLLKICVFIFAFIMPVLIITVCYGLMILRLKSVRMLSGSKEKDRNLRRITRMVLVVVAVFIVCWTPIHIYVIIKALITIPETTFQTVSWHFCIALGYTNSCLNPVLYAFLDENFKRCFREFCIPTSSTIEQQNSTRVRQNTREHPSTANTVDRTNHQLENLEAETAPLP
Outline: (§1)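 Radioligand competition in rat brain synaptosomal preparations. Peptides tested at five to eight graded doses, each assay in duplicate, repeated three to six times on several different synaptosomal preparations. Ki calculated by Cheng–Prusoff; mean ± SEM.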

[4] = target: Delta-type opioid receptor (Rattus norvegicus, UniProt P33533); experiment: Displacement of [3H]DPDPE from delta opioid receptor in Sprague-Dawley rat brain synaptosomal membranes; assay type: cell membranes, Membrane; outline: as §1
Delta-type opioid receptor (Rattus norvegicus, UniProt P33533), sequence (P33533 whole entry): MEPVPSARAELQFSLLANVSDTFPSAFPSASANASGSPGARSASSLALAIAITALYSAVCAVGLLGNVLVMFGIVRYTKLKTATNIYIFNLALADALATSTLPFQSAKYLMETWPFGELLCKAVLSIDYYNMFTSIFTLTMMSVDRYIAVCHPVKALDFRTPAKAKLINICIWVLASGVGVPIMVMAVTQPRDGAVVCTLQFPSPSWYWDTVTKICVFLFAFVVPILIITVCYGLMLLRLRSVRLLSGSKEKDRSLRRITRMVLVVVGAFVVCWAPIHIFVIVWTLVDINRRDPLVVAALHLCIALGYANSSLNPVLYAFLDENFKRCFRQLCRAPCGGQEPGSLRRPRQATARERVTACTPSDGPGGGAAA

Mu-type opioid receptor [5] = target: Mu-type opioid receptor (Cavia porcellus, UniProt P97266); experiment: Agonist activity at mu opioid receptor in Hartley guinea pig assessed as inhibition of electrically evoked ileum contraction by GPI test; assay type: functional, tissue-based
Mu-type opioid receptor (Cavia porcellus, UniProt P97266), sequence (P97266 whole entry): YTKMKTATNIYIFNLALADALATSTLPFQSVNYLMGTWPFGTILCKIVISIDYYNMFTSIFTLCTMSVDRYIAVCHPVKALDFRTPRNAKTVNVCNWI
Outline: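 Isolated tissue bioassays: mouse vas deferens (delta) and guinea-pig ileum (mu). Agonism expressed as IC50 read from dose–response curves. Internal standards were deltorphin C (MVD) and dermorphin (GPI). Mean ± SEM of at least six fresh tissue samples.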

Rattus norvegicus [6] = species: Rattus norvegicus; experiment: Selectivity ratio of Ki for Sprague-Dawley rat mu opioid receptor to Ki for Sprague-Dawley rat delta opioid receptor
[7] = target: T1, Delta-type opioid receptor; experiment: Antagonist activity at delta opioid receptor in mouse assessed as effect on electrically evoked vas-deferens contraction by MVD test; assay type: functional; conditions: read-out: pA2 (converted)

T1 sequence (P32300 whole entry): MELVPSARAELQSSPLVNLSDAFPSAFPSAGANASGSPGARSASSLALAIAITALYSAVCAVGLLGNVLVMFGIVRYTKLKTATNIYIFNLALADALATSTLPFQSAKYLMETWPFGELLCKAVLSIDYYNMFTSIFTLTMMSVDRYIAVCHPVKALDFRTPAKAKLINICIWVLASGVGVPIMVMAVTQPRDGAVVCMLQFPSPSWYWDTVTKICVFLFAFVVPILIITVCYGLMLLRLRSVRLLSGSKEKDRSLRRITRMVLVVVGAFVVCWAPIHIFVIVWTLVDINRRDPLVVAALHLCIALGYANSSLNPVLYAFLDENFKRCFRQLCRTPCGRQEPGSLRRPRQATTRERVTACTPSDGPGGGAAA

| SMILES | IC50 [1] | Ratio Ki (Rattus norvegicus [2]) | Ki (Mu-type opioid receptor [3]) | Ki [4] | IC50 (Mu-type opioid receptor [5]) | Ratio Ki (Rattus norvegicus [6]) | Kb [7] |
| --- | --- | --- | --- | --- | --- | --- | --- |
| Cc1cc(O)cc(C)c1C[C@H](N)C(=O)N[C@@H]1Cc2c([nH]c3ccccc23)CN(CC(=O)NCc2ccccc2)C1=O | 1500 nM | 48 | 3.35 nM | 161 nM | 14.9 nM | – | – |
| Cc1cc(O)cc(C)c1C[C@H](N)C(=O)N[C@H]1Cc2ccccc2CN([C@@H](CC(=O)O)C(=O)NCc2ccccc2)C1=O | – | 2.3 | 630 nM | 1480 nM | – | – | – |
| Cc1cc(O)cc(C)c1C[C@H](N)C(=O)N[C@H]1Cc2c([nH]c3ccccc23)CN(CC(=O)OCc2ccccc2)C1=O | – | 17 | 244 nM | 4060 nM | – | – | – |
| Cc1cc(O)cc(C)c1C[C@H](N)C(=O)N[C@H]1Cc2c([nH]c3ccccc23)CN(CC(=O)O)C1=O | – | – | 1450 nM | 806 nM | > 20000 nM | 1.8 | – |
| Cc1cc(O)cc(C)c1C[C@H](N)C(=O)N[C@H]1Cc2ccccc2CNC1=O | – | 30 | 12.4 nM | 368 nM | 631 nM | – | – |
| Cc1cc(O)cc(C)c1C[C@@H](C(=O)N[C@@H]1Cc2c([nH]c3ccccc23)CN(CC(=O)O)C1=O)N(C)C | – | – | 10100 nM | 1150 nM | – | 8.8 | – |
| Cc1cc(O)cc(C)c1C[C@H](N)C(=O)N[C@H]1Cc2ccccc2CN(CC(=O)NCc2ccccc2)C1=O | – | 24 | 0.46 nM | 11 nM | – | – | – |
| Cc1cc(O)cc(C)c1C[C@H](N)C(=O)N[C@H]1Cc2ccccc2CN([C@@H](CCCCN)C(=O)NCc2ccccc2)C1=O | – | 29 | 10.1 nM | 290 nM | 3270 nM | – | – |
| Cc1cc(O)cc(C)c1C[C@@H](C(=O)N[C@H]1Cc2ccccc2CNC1=O)N(C)C | > 20000 nM | – | 64.9 nM | 20.5 nM | > 20000 nM | 3.2 | 63.1 nM |
| Cc1cc(O)cc(C)c1C[C@@H](C(=O)N[C@H]1Cc2c([nH]c3ccccc23)CN(CC(=O)O)C1=O)N(C)C | > 20000 nM | – | 875 nM | 6.64 nM | > 20000 nM | 132 | 5.01 nM |
| Cc1cc(O)cc(C)c1C[C@H](N)C(=O)N1Cc2ccccc2C[C@H]1C(=O)NCC(=O)NCc1ccccc1 (HELM PEPTIDE1{[Cc1cc(O)cc(C)c1C[C@H](N)C(=O)[*:2]].[Tic].G.[c1ccc(CN[*:1])cc1]}$$$$V2.0) | – | – | – | – | – | 5.2 | 0.501 nM |
| Cc1cc(O)cc(C)c1C[C@@H](C(=O)N[C@@H]1Cc2c([nH]c3ccccc23)CN(CC(=O)NCc2ccccc2)C1=O)N(C)C | – | 5 | 133 nM | 681 nM | – | – | – |
| Cc1cc(O)cc(C)c1C[C@H](N)C(=O)N[C@H]1Cc2c([nH]c3ccccc23)CN(CC(=O)NCc2ccccc2)C1=O | – | 7.2 | 50 nM | 358 nM | 1800 nM | – | – |
| Cc1cc(O)cc(C)c1C[C@H](N)C(=O)N[C@@H]1Cc2c([nH]c3ccccc23)CN(CC(=O)O)C1=O | – | – | 2900 nM | 720 nM | – | 4 | – |

— ChEMBL document CHEMBL1154529, “Conformationally constrained opioid ligands: the Dmt-Aba and Dmt-Aia versus Dmt-Tic scaffold” (Bioorg Med Chem Lett, 2009)
